Measured values from ChEMBL document CHEMBL3864121, “Development of ebsulfur analogues as potent antibacterials against methicillin-resistant Staphylococcus aureus” (Bioorg Med Chem, 2016).
Values after ≈ are worked out from the molar mass of the structure shown.

How the values were obtained:
Assay type in all cases: functional
Staphylococcus aureus [1] = assay: Antibacterial activity against methicillin-resistant Staphylococcus aureus C7 measured after overnight incubation by broth double-dilution method
Method in brief: (§1)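 MIC by broth double-dilution in liquid Mueller-Hinton medium. Values are reported in µg/mL.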

Staphylococcus aureus [2] = assay: Antibacterial activity against methicillin-resistant Staphylococcus aureus C14 measured after overnight incubation by broth double-dilution method; method in brief: as §1
Staphylococcus aureus [3] = assay: Antibacterial activity against methicillin-resistant Staphylococcus aureus C1 measured after overnight incubation by broth double-dilution method; method in brief: as §1
Staphylococcus aureus [4] = assay: Antibacterial activity against methicillin-resistant Staphylococcus aureus NRS4 measured after overnight incubation by broth double-dilution method; method in brief: as §1
Staphylococcus aureus [5] = assay: Antibacterial activity against methicillin-resistant Staphylococcus aureus 2 measured after overnight incubation by broth double-dilution method; method in brief: as §1
Staphylococcus aureus [6] = assay: Antibacterial activity against methicillin-resistant Staphylococcus aureus ATCC 33591 measured after overnight incubation by broth double-dilution method; method in brief: as §1
Enterococcus = assay: Antibacterial activity against Vancomycin-resistant Enterococcus measured after overnight incubation by broth double-dilution method; method in brief: as §1
Staphylococcus aureus [7] = assay: Antibacterial activity against methicillin-resistant Staphylococcus aureus USA600 measured after overnight incubation by broth double-dilution method; method in brief: as §1
Staphylococcus aureus [8] = assay: Antibacterial activity against methicillin-sensitive Staphylococcus aureus ATCC 29213 measured after overnight incubation by broth double-dilution method; method in brief: as §1
Enterococcus faecium = assay: Antibacterial activity against Enterococcus faecium BM4105-RF measured after overnight incubation by broth double-dilution method; method in brief: as §1
Staphylococcus aureus [9] = assay: Antibacterial activity against methicillin-resistant Staphylococcus aureus S17 measured after overnight incubation by broth double-dilution method; method in brief: as §1
Staphylococcus aureus [10] = assay: Antibacterial activity against methicillin-resistant Staphylococcus aureus G14 measured after overnight incubation by broth double-dilution method; method in brief: as §1
Staphylococcus aureus [11] = assay: Antibacterial activity against methicillin-resistant Staphylococcus aureus G12 measured after overnight incubation by broth double-dilution method; method in brief: as §1
Staphylococcus aureus [12] = assay: Antibacterial activity against methicillin-sensitive Staphylococcus aureus ATCC 25923 measured after overnight incubation by broth double-dilution method; method in brief: as §1
Staphylococcus aureus [13] = assay: Antibacterial activity against methicillin-resistant Staphylococcus aureus BRS3 measured after overnight incubation by broth double-dilution method; method in brief: as §1
Staphylococcus aureus [14] = assay: Antibacterial activity against methicillin-resistant Staphylococcus aureus USA200 measured after overnight incubation by broth double-dilution method; method in brief: as §1
Enterococcus faecalis [15] = assay: Antibacterial activity against Enterococcus faecalis ATCC 49533 measured after overnight incubation by broth double-dilution method
Method in brief: (§2)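 MIC by broth double-dilution in Mueller-Hinton medium. Re-testing at the time-kill inoculum used 1×10^6 CFU/mL.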

Staphylococcus aureus [16] = assay: Antibacterial activity against methicillin-resistant Staphylococcus aureus G1 measured after overnight incubation by broth double-dilution method; method in brief: as §1
[17] = test system: Mycolicibacterium smegmatis; assay: Antibacterial activity against Mycobacterium smegmatis MC2-155 measured after overnight incubation by broth double-dilution method; conditions: str. MC2 155; method in brief: as §1
Staphylococcus aureus [18] = assay: Antibacterial activity against methicillin-resistant Staphylococcus aureus USA100 measured after overnight incubation by broth double-dilution method; method in brief: as §1
Enterococcus faecalis [19] = assay: Antibacterial activity against Enterococcus faecalis ATCC 29212 measured after overnight incubation by broth double-dilution method; method in brief: as §2
[20] = test system: Staphylococcus epidermidis; assay: Antibacterial activity against Staphylococcus epidermidis ATCC 35984 measured after overnight incubation by broth double-dilution method; conditions: RP62A; method in brief: as §2
Staphylococcus aureus [21] = assay: Antibacterial activity against methicillin-resistant Staphylococcus aureus S14 measured after overnight incubation by broth double-dilution method; method in brief: as §1
Staphylococcus aureus [22] = assay: Antibacterial activity against methicillin-resistant Staphylococcus aureus NRS77 measured after overnight incubation by broth double-dilution method; method in brief: as §1
Staphylococcus aureus [23] = assay: Antibacterial activity against methicillin-resistant Staphylococcus aureus C2 measured after overnight incubation by broth double-dilution method; method in brief: as §1
Listeria monocytogenes = assay: Antibacterial activity against Listeria monocytogenes ATCC 19115 measured after overnight incubation by broth double-dilution method; method in brief: as §2
Staphylococcus aureus [24] = assay: Antibacterial activity against methicillin-resistant Staphylococcus aureus USA300 measured after overnight incubation by broth double-dilution method; method in brief: as §1
Staphylococcus aureus [25] = assay: Antibacterial activity against methicillin-resistant Staphylococcus aureus 1 measured after overnight incubation by broth double-dilution method; method in brief: as §1
Staphylococcus aureus [26] = assay: Antibacterial activity against methicillin-resistant Staphylococcus aureus S24 measured after overnight incubation by broth double-dilution method; method in brief: as §1
Staphylococcus aureus [27] = assay: Antibacterial activity against methicillin-resistant Staphylococcus aureus G6 measured after overnight incubation by broth double-dilution method; method in brief: as §1
Staphylococcus aureus [28] = assay: Antibacterial activity against methicillin-resistant Staphylococcus aureus C19 measured after overnight incubation by broth double-dilution method; method in brief: as §1
Staphylococcus aureus [29] = assay: Antibacterial activity against methicillin-resistant Staphylococcus aureus C16 measured after overnight incubation by broth double-dilution method; method in brief: as §1
Staphylococcus aureus [30] = assay: Antibacterial activity against methicillin-resistant Staphylococcus aureus NRS51 measured after overnight incubation by broth double-dilution method; method in brief: as §1
Staphylococcus aureus [31] = assay: Antibacterial activity against methicillin-sensitive Staphylococcus aureus ATCC 6538 measured after overnight incubation by broth double-dilution method; method in brief: as §1
Staphylococcus aureus [32] = assay: Antibacterial activity against methicillin-resistant Staphylococcus aureus S22 measured after overnight incubation by broth double-dilution method; method in brief: as §1

Structure (SMILES)	MIC (Staphylococcus aureus [1]) [µg/mL]	MIC (Staphylococcus aureus [5]) [µg/mL]	MIC (Staphylococcus aureus [6]) [µg/mL]	MIC (Enterococcus) [µg/mL]	MIC (Staphylococcus aureus [8]) [µg/mL]	MIC (Enterococcus faecium) [µg/mL]	MIC (Staphylococcus aureus [9]) [µg/mL]	MIC (Staphylococcus aureus [10]) [µg/mL]	MIC (Staphylococcus aureus [11]) [µg/mL]	MIC (Staphylococcus aureus [12]) [µg/mL]	MIC (Staphylococcus aureus [14]) [µg/mL]	MIC (Enterococcus faecalis [15]) [µg/mL]	MIC [17] [µg/mL]	MIC [20] [µg/mL]	MIC (Staphylococcus aureus [21]) [µg/mL]	MIC (Staphylococcus aureus [22]) [µg/mL]	MIC (Listeria monocytogenes) [µg/mL]	MIC (Staphylococcus aureus [24]) [µg/mL]	MIC (Staphylococcus aureus [26]) [µg/mL]	MIC (Staphylococcus aureus [32]) [µg/mL]	also measured
CC(C)CCn1c(=O)c2ccccc2[s+]1[O-] (centres undefined)	> 125	> 125	> 125	> 125	> 125	> 125	> 125	> 125	> 125	> 125	> 125	> 125	> 125	> 125	> 125	> 125	> 125	> 125	> 125	> 125	MIC (Staphylococcus aureus [2]): > 125 µg/mL; MIC (Staphylococcus aureus [3]): > 125 µg/mL; MIC (Staphylococcus aureus [4]): > 125 µg/mL; MIC (Staphylococcus aureus [7]): > 125 µg/mL; MIC (Staphylococcus aureus [13]): > 125 µg/mL; MIC (Staphylococcus aureus [16]): > 125 µg/mL; MIC (Staphylococcus aureus [18]): > 125 µg/mL; MIC (Enterococcus faecalis [19]): > 125 µg/mL; MIC (Staphylococcus aureus [23]): > 125 µg/mL; MIC (Staphylococcus aureus [25]): > 125 µg/mL; MIC (Staphylococcus aureus [27]): > 125 µg/mL; MIC (Staphylococcus aureus [28]): > 125 µg/mL; MIC (Staphylococcus aureus [29]): > 125 µg/mL; MIC (Staphylococcus aureus [30]): > 125 µg/mL; MIC (Staphylococcus aureus [31]): > 125 µg/mL
CC(C)Cn1c(=O)c2ccccc2[s+]1[O-] (centres undefined)	> 125	> 125	> 125	> 125	> 125	> 125	> 125	> 125	> 125	> 125	> 125	> 125	> 125	> 125	> 125	> 125	> 125	> 125	> 125	> 125	MIC (Staphylococcus aureus [2]): > 125 µg/mL; MIC (Staphylococcus aureus [3]): > 125 µg/mL; MIC (Staphylococcus aureus [4]): > 125 µg/mL; MIC (Staphylococcus aureus [7]): > 125 µg/mL; MIC (Staphylococcus aureus [13]): > 125 µg/mL; MIC (Staphylococcus aureus [16]): > 125 µg/mL; MIC (Staphylococcus aureus [18]): > 125 µg/mL; MIC (Enterococcus faecalis [19]): > 125 µg/mL; MIC (Staphylococcus aureus [23]): > 125 µg/mL; MIC (Staphylococcus aureus [25]): > 125 µg/mL; MIC (Staphylococcus aureus [27]): > 125 µg/mL; MIC (Staphylococcus aureus [28]): > 125 µg/mL; MIC (Staphylococcus aureus [29]): > 125 µg/mL; MIC (Staphylococcus aureus [30]): > 125 µg/mL; MIC (Staphylococcus aureus [31]): > 125 µg/mL
O=c1c2ccccc2sn1-c1ccc(Br)cc1	1 (≈ 3.27 µM)	2 (≈ 6.53 µM)	0.5 (≈ 1.63 µM)	2 (≈ 6.53 µM)	2 (≈ 6.53 µM)	7.8 (≈ 25.5 µM)	3.9 (≈ 12.7 µM)	2 (≈ 6.53 µM)	2 (≈ 6.53 µM)	2 (≈ 6.53 µM)	3.9 (≈ 12.7 µM)	15.6 (≈ 50.9 µM)	0.5 (≈ 1.63 µM)	2 (≈ 6.53 µM)	≤ 0.25	2 (≈ 6.53 µM)	2 (≈ 6.53 µM)	3.9 (≈ 12.7 µM)	2 (≈ 6.53 µM)	2 (≈ 6.53 µM)	MIC (Staphylococcus aureus [2]): 3.9 µg/mL (≈ 12.7 µM); MIC (Staphylococcus aureus [3]): 2 µg/mL (≈ 6.53 µM); MIC (Staphylococcus aureus [4]): 3.9 µg/mL (≈ 12.7 µM); MIC (Staphylococcus aureus [7]): 3.9 µg/mL (≈ 12.7 µM); MIC (Staphylococcus aureus [13]): 3.9 µg/mL (≈ 12.7 µM); MIC (Staphylococcus aureus [16]): 2 µg/mL (≈ 6.53 µM); MIC (Staphylococcus aureus [23]): 2 µg/mL (≈ 6.53 µM); MIC (Staphylococcus aureus [25]): 3.9 µg/mL (≈ 12.7 µM); MIC (Staphylococcus aureus [27]): 3.9 µg/mL (≈ 12.7 µM); MIC (Staphylococcus aureus [28]): 2 µg/mL (≈ 6.53 µM); MIC (Staphylococcus aureus [29]): 3.9 µg/mL (≈ 12.7 µM); MIC (Staphylococcus aureus [30]): 2 µg/mL (≈ 6.53 µM); MIC (Staphylococcus aureus [31]): 2 µg/mL (≈ 6.53 µM)
CC(C)(C)n1sc2ccccc2c1=O	15.6 (≈ 75.3 µM)	15.6 (≈ 75.3 µM)	3.9 (≈ 18.8 µM)	3.9 (≈ 18.8 µM)	15.6 (≈ 75.3 µM)	7.8 (≈ 37.6 µM)	15.6 (≈ 75.3 µM)	15.6 (≈ 75.3 µM)	15.6 (≈ 75.3 µM)	15.6 (≈ 75.3 µM)	15.6 (≈ 75.3 µM)	125 (≈ 603 µM)	3.9 (≈ 18.8 µM)	15.6 (≈ 75.3 µM)	2 (≈ 9.65 µM)	15.6 (≈ 75.3 µM)	3.9 (≈ 18.8 µM)	15.6 (≈ 75.3 µM)	15.6 (≈ 75.3 µM)	15.6 (≈ 75.3 µM)	MIC (Staphylococcus aureus [2]): 15.6 µg/mL (≈ 75.3 µM); MIC (Staphylococcus aureus [4]): 15.6 µg/mL (≈ 75.3 µM); MIC (Staphylococcus aureus [7]): 15.6 µg/mL (≈ 75.3 µM); MIC (Staphylococcus aureus [13]): 15.6 µg/mL (≈ 75.3 µM); MIC (Staphylococcus aureus [18]): 15.6 µg/mL (≈ 75.3 µM); MIC (Enterococcus faecalis [19]): 15.6 µg/mL (≈ 75.3 µM); MIC (Staphylococcus aureus [27]): 15.6 µg/mL (≈ 75.3 µM); MIC (Staphylococcus aureus [29]): 15.6 µg/mL (≈ 75.3 µM); MIC (Staphylococcus aureus [31]): 15.6 µg/mL (≈ 75.3 µM)
C#Cc1ccc(-n2sc3ccccc3c2=O)cc1	2 (≈ 7.96 µM)	2 (≈ 7.96 µM)	1 (≈ 3.98 µM)	2 (≈ 7.96 µM)	1 (≈ 3.98 µM)	7.8 (≈ 31 µM)	3.9 (≈ 15.5 µM)	3.9 (≈ 15.5 µM)	3.9 (≈ 15.5 µM)	3.9 (≈ 15.5 µM)	3.9 (≈ 15.5 µM)	< 125	3.9 (≈ 15.5 µM)	2 (≈ 7.96 µM)	0.5 (≈ 1.99 µM)	3.9 (≈ 15.5 µM)	3.9 (≈ 15.5 µM)	3.9 (≈ 15.5 µM)	2 (≈ 7.96 µM)	2 (≈ 7.96 µM)	MIC (Staphylococcus aureus [3]): 2 µg/mL (≈ 7.96 µM); MIC (Staphylococcus aureus [16]): 2 µg/mL (≈ 7.96 µM); MIC (Staphylococcus aureus [18]): 2 µg/mL (≈ 7.96 µM); MIC (Staphylococcus aureus [23]): 2 µg/mL (≈ 7.96 µM); MIC (Staphylococcus aureus [25]): 3.9 µg/mL (≈ 15.5 µM); MIC (Staphylococcus aureus [28]): 2 µg/mL (≈ 7.96 µM); MIC (Staphylococcus aureus [30]): 3.9 µg/mL (≈ 15.5 µM)
